Most compounds without a hit are left out; they make up all but 4% or so of the library.
Granule exo inh: lytic granule exocytosis inhibition; TALL-104 LAMP-1 surface exposure, flow cytometry; cells stimulated with thapsigargin and PMA; inhibition, % at 10 µM; hit rate 0.66% among 360,000;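 active = inhibition above about 55%, limit read from the data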
ABHD5 PLIN5 PPI: ABHD5-PLIN5 protein interaction inhibition. Q00G26+Q8WTS1. Split G. princeps luciferase complementation, luminescence, 4 h. inhibition, % at 4 µM. hit rate 0.78% among 360,000;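 active = inhibition above the mean inhibition across every tested compound plus 3 SD, cut at about 22% in these data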;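 also: 0% = DMSO only wells and the 100% control is not disclosed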
CHOP UPR activ: apoptotic UPR (CHOP) activation; CHO-CHOP luciferase reporter, luminescence; percent of tunicamycin response over DMSO baseline; AID 449763; activation, % at 10 µM; hit rate 0.34% among 330,000;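 active = at 10 µM dose, activation of 40% or more, normalized to positive control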;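 also: 100% = tunicamycin at 10 µg/mL and 0% = DMSO alone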
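Evaluation: % reporter activation, DMSO baseline versus tunicamycin full activation; System: CHO-CHOP luciferase reporter cell line; Input: 500 cells/well; Incubation: 6 h compound treatment, 37 °C; Measured by: Steady-Glo luciferase luminescence; Dosing: one dose, 10 µM in 0.5% DMSO; Buffer or medium: F12 medium, 10% FBS; Benchmarks: positive tunicamycin 10 µg/mL, negative DMSO alone.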
Mdm2 MdmX PPI: human Mdm2/MdmX binding inhibition. O15151+Q00987. hit rate 3% among 330,000. SaOS-2 split-luciferase Mdm2/MdmX complementation, luminescence. inhibition, % at 8 µM;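 active = inhibition of at least 50% at 8 µM in the primary screen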
Target sequence (O15151 whole entry, looked up): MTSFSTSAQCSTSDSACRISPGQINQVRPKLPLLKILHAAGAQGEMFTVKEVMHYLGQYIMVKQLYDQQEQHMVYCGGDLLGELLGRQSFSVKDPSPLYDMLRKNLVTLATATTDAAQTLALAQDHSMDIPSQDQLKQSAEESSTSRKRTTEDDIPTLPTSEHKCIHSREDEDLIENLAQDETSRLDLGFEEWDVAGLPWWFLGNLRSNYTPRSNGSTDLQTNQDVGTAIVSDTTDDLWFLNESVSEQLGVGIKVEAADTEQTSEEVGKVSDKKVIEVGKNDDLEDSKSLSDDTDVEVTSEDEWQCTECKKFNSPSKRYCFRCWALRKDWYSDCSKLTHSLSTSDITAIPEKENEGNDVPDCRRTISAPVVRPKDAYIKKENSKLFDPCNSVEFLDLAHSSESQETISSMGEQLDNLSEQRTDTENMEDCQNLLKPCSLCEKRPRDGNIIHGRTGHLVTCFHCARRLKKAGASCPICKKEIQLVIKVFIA
Target sequence (Q00987 whole entry, looked up): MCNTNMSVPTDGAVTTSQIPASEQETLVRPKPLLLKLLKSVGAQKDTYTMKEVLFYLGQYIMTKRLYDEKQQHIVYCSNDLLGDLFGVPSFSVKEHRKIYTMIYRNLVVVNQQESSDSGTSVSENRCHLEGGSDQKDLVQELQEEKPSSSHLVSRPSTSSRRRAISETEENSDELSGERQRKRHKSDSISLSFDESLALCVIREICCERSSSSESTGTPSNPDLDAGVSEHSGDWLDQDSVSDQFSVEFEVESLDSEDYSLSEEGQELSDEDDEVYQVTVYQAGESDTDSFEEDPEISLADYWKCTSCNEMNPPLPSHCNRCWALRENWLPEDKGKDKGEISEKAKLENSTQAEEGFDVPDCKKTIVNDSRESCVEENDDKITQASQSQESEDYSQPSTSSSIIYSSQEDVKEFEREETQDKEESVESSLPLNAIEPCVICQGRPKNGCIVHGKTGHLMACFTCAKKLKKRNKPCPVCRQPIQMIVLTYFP
UPR XBP1 act: adaptive UPR (XBP1) activation. CHO-XBP1 luciferase reporter, IRE1-XBP1 UPR activation, luminescence; percent of tunicamycin response, DMSO as zero. hit rate 0.33% among 330,000. AID 463104. activation, % at 20 µM;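 active = versus positive control, 20 µM dose yields 30% or more activation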;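 also: 100% = tunicamycin at 10 µg/mL and 0% = DMSO only wells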
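Signal: luciferase luminescence; Assay system: CHO-XBP1 luciferase reporter cells; Amount: one thousand reporter cells per well; Dosing: 20 µM single concentration, DMSO 1%; Benchmarks: high control tunicamycin 10 µg/mL final, low control DMSO vehicle only; Schedule: 6 h compound exposure at 37 °C, 5% CO2; Evaluation: percent activation relative to tunicamycin reference.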
Mdm2 MdmX conf: confirmation of human Mdm2/MdmX interaction inhibitors; inhibition, % at 8 µM; shares compounds with Mdm2 MdmX PPI; AID 489028; hit rate 55% among 10,000; Mdm2-MdmX binding, luminescent assay; in the data active = inhibition above about 40%
FLuc counter: full-length luciferase inhibition in Mdm2/MdmX counter-screen | inhibition, % at 8 µM | shares compounds with Mdm2 MdmX PPI | SaOS-2 full-length luciferase counterscreen, luminescence | hit rate 77% among 6,200;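 active = mean inhibition at 8 µM reaching about 37%, which flags the compound as non-specific, limit read from the data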;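 also: p53-null SaOS-2 cells with luciferase driven by a doxycycline-inducible promoter; compound on cells about two nights before reading with doxycycline added after day one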
An asterisk follows results filed as active; / = no result given.

SMILES | Granule exo inh | ABHD5 PLIN5 PPI | CHOP UPR activ | Mdm2 MdmX PPI | UPR XBP1 act | Mdm2 MdmX conf | FLuc counter
O=C(NNC1=C(C(=O)C(F)(F)F)CCC1)c1cccc(Cl)c1 | 16 | -9 | -1 | 61* | 4 | 36 | 65*
CCCCN(CC)CCNC(=O)c1cc2c(-c3ccc(Cl)cc3)nn(C)c2s1 | 29 | 21 | 3 | 58* | 3 | 33 | 31
Nc1nonc1-n1nnc(C(=O)N/N=C/c2cc(Br)ccc2O)c1CNc1ccccc1 | 1 | -4 | -2 | 69* | 0 | 66* | 30
Cc1cc(C)c2cc(C#N)c(N3CCCN(C(=O)c4cnccn4)CC3)nc2c1 | 32 | -8 | 1 | 3 | 1 | / | /
O=C(CN1C(=O)/C(=C/c2c(F)cccc2Cl)Oc2ccccc21)NCc1ccco1 | / | / | 1 | 64* | -2 | 49* | 102*
CCOc1cc(-c2c(C#N)c(N)nc3c2CCc2ccccc2-3)ccc1O | 24 | 5 | 3 | 81* | 2 | 79* | 51*
CCCn1nnnc1NCc1c(F)cccc1Cl | -12 | -10 | 3 | -5 | 2 | / | /
COc1ccc(OC(C)C(=O)Nc2ccc([N+](=O)[O-])cc2)cc1 (centres undefined) | -5 | 1 | -5 | 28 | 2 | / | /
CCOC(=O)C1=C(C)Nc2ccccc2N=C1NC(=O)c1oc2ccccc2c1COC | -8 | -7 | 2 | 59* | -4 | 50* | 77*
O=C(Cc1csc(Nc2nc(=S)[nH]c3ccccc23)n1)NCc1ccc(Cl)cc1 | -1 | -1 | -1 | 74* | -3 | 6 | /
O=C(COC(=O)c1ccco1)NCc1ccco1 | 3 | -3 | -3 | 14 | 0 | / | /
CN1CCN(c2cc(=O)n(C3CCCCC3)c(=O)[nH]2)CC1 | 4 | 0 | 1 | -7 | 2 | / | /
COc1cc(/C=C/c2nc(N)nc(-c3ccccc3O)n2)cc(OC)c1OC | 25 | 2 | 9 | 23 | 4 | / | /
Cc1ccc(O)c(NC(=S)NC(=O)c2ccc(-c3ccc(Cl)cc3)o2)c1 | 0 | -16 | -1 | 51* | -2 | 28 | /
CCCCCc1c(-c2ccc(Cl)cc2)ncn1CCc1ccccc1OC | 20 | -12 | / | / | / | / | /
Cc1oc2c(CN3CCCCC3)c(O)ccc2c(=O)c1-c1ccc(Cl)cc1 | 3 | 6 | 3 | -12 | -4 | / | /
COc1ccc(NC(=O)COc2ccc(C)c(C)c2)cc1S(=O)(=O)N1CCCCC1 | 7 | 1 | 2 | -1 | 1 | / | /
Cc1ccccc1NC(=O)c1oc(=O)c2ccccc2c1-c1ccccc1 | 0 | 3 | 1 | 8 | 1 | / | /
COCCN(C)Cc1nc(C(c2ccccc2)c2ccccc2)no1 | 1 | -10 | 1 | -8 | -3 | / | /
CN(C)CCCNC(=O)c1ccccn1 | 3 | 7 | -1 | -11 | 1 | / | /
COC(=O)c1cc(-c2ccc(Br)cc2)c2c(=O)n(C)c(=O)n(C)c2n1 | -6 | -17 | 1 | 72* | -2 | 4 | /
COc1ccc(-c2cc(C(F)F)n3ncc(C(=O)Nc4cc(C)on4)c3n2)cc1 | 0 | 0 | 0 | 59* | 6 | 12 | /
Cc1cc(NC(=O)c2coc(=O)c(Br)c2)ccc1C(C)C | 33 | -1 | 31 | 23 | -7 | / | /
Cc1ccc(S(=O)(=O)N2CCN(C(=O)Cn3c(=O)oc4ccccc43)CC2)c(C)c1 | -7 | 4 | 0 | -6 | -5 | / | /
C=CCN1C(=O)/C(=C2/Sc3ccc(OC)cc3N2CC)SC1=S | -4 | 0 | 5 | 30 | 1 | / | /
CC(C)c1nnc(NC(=O)CCc2ccccc2)s1 | 8 | 10 | 1 | -4 | 2 | / | /
CC(=O)n1cc(Nc2ccc([N+](=O)[O-])cc2)c2ccccc21 | 1 | 8 | 0 | 6 | 0 | / | /
COc1ccc(-n2cc(C(=O)O)c3ccccc3c2=O)cc1 | 6 | 2 | 0 | -12 | 1 | / | /

From PubChem BioAssay
